In the library only some 2.1% were active in any assay of this set; here they are far more common.
M1 antag: human M1 muscarinic receptor antagonists, primary screen, CHO-K1 cells, Fluo-8 calcium fluorescence, 1536-well; inhibition, % at 3 µM; 360,000 tested, 1.3% active; Muscarinic acetylcholine receptor M1 (Homo sapiens), P11229; CHO-K1 hM1, ACh EC80 antagonist; AID 588852, 2011;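 active = percent inhibition above its own plate's cutoff, namely the mean of that plate's compound wells plus 3 SD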;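 note: peak over basal fluorescence ratio during 140 s after agonist addition; 0% = ACh EC80 plus DMSO and 100% = DMSO alone without agonist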
Target sequence (P11229 whole entry, looked up): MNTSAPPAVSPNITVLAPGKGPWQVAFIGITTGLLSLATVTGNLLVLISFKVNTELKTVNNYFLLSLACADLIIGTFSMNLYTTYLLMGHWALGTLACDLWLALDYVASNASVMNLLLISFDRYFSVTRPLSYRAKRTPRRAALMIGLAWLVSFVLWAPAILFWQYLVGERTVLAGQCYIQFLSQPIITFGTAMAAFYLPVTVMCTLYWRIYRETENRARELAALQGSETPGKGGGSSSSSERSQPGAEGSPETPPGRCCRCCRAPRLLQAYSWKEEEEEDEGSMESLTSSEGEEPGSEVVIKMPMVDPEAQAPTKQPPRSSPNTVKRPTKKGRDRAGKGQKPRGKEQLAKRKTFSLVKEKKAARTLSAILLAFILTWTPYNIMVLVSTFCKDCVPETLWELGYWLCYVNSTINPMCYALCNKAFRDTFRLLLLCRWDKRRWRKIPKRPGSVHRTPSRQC
M5 PAM: human M5 muscarinic receptor positive allosteric modulators, primary screen, CHO-K1 cells, Fluo-8 calcium fluorescence; 360,000 tested, 0.3% active; Muscarinic acetylcholine receptor M5 (Homo sapiens), P08912; CHO-K1 hM5, ACh EC20 PAM; 0% = ACh EC20, 100% = ACh EC100; activation, % at 3 µM;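 active = activation above the run cutoff, the mean activation of all test compounds plus 3 SD, cut at about 18% in these data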
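System: CHO-K1 cell line with stable human muscarinic M5 receptor expression | Also added: EC20 acetylcholine as agonist stimulus | Compound: One concentration, 3 µM final (nominal) | Timing: Fluo-8 loading 80 min at 37 °C plus 30 min room temperature | Measured by: Fluo-8 calcium dye fluorescence, kinetic read | Read-out basis: % activation, ACh-normalized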
M5 ag: human M5 muscarinic receptor agonists, primary screen, CHO-K1 cells, Fluo-8 calcium fluorescence | activation, % at 3 µM | 360,000 tested, 0.19% active | CHO-K1 hM5 cells; 0% DMSO wells, 100% maximal acetylcholine response | AID 624037, 2012;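 active = activation above the run's mean over test compounds plus 3 SD, cut at about 23% in these data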;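 note: signal is peak over basal fluorescence ratio across the kinetic read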
M5 antag: human M5 muscarinic receptor antagonists, primary screen, CHO cells, Fluo-8 calcium fluorescence. 360,000 tested, 0.59% active. CHO-hM5 cells, ACh EC80. inhibition, % at 3 µM;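 active = inhibition above a per-plate cutoff, the mean of that plate's test compounds plus 3 SD, cut at about 27% in these data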;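 note: 0% = acetylcholine EC80 with DMSO and 100% = DMSO without agonist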
M1 ag: human M1 muscarinic receptor agonists, primary screen, Fluo-8 calcium fluorescence, CHO-K1 cells, HTS. Muscarinic acetylcholine receptor M1 (Homo sapiens), P11229. CHO-K1 hM1, agonist mode; 0% DMSO, 100% acetylcholine EC100. activation, % at 3 µM. 360,000 tested, 0.33% active. AID 588814, 2011;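 active = activation above the run's mean compound activation plus 3 SD, cut at about 16% in these data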;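 note: peak over basal fluorescence ratio within a 140 s kinetic read after compound addition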
CHRM1 PAM: human M1 muscarinic receptor positive allosteric modulators, primary screen, CHO-K1 cells, Fluo-8 calcium fluorescence, 1536-well; Muscarinic acetylcholine receptor M1 (Homo sapiens), P11229; CHO-K1 hM1, ACh EC20; 0% = ACh EC20, 100% = maximal ACh; activation, % at 3 µM; 360,000 tested, 0.088% active; AID 588819, 2011; in the data active = activation above about 19%, passing the limit was not always enough
An asterisk follows results filed as active; . = no result shown.

SMILES	M1 antag	M5 PAM	M5 ag	M5 antag	M1 ag	CHRM1 PAM
C=CCn1c2ccccc2c2nnc(SCCN3CCCCC3)nc21	53.3*	-4.8	-7.6	1.2	-10.2	-28.6
C[C@H](CO)N1C[C@H](C)[C@@H](CN(C)Cc2ccc(Oc3ccccc3)cc2)Oc2cc(Br)ccc2S1(=O)=O	-5.4	-1.6	2.3	-5.7	3.5	7.0
COc1ccccc1C(CNC(=O)c1cccc(S(=O)(=O)NCc2ccccc2)c1)N(C)C (configuration not stated)	49.9*	-33.3	-10.6	38.9*	-1.7	-18.0
O=C(CSc1ccc2ccccc2c1)Nc1ccncc1	31.5*	-15.4	8.3	20.7	-2.5	-12.4
CC1CC(OC(=O)C(O)c2ccccc2)CC(C)(C)N1C (configuration not stated)	62.7	-19.2	-2.0	88.3*	-8.5	-26.1
Cn1c(=O)cc(SCC(=O)NCCC2=CCCCC2)c2ccc(Cl)cc21	-11.2	0.9	-2.5	3.0	-2.8	3.2
CN(C)CCC(O)(c1ccccc1)c1ccccc1	66.6*	-18.3	-6.9	17.0	-15.4	-35.3
CCN1CCN(C2=CC3=CC(=C(C#N)C#N)CCC3CC2)CC1 (configuration not stated)	101.0*	-36.5	222.5*	59.4*	590.7*	-25.2
CN(C)CCN(C(=O)c1cccc(Cl)c1)c1nc2c(Cl)cccc2s1	-0.1	1.7	-5.3	-4.8	-3.7	5.7
COc1cccc(OC(=O)c2cc3ccccc3oc2=O)c1	-0.4	19.3*	-4.0	-7.2	-6.5	2.7
c1ccc(CCn2c3ccccc3c3nnc(SCc4ccc5nonc5c4)nc32)cc1	-0.4	0.1	-1.4	8.1	-4.2	3.6
O=C1[C@H]2[C@@H](c3ccc(Cl)cc3)N3C(=O)N(c4cccc(Br)c4)C(=O)[C@@]3(Cc3ccc(Cl)cc3)[C@H]2C(=O)N1C1CCCCC1	-1.2	-0.1	-0.3	3.1	-7.5	-0.3
S=C(NCc1ccco1)N1CCN(C(c2ccccc2)c2ccccc2)CC1	17.9*	-19.3	-5.7	4.7	-8.3	-18.3
CN1CCC(OC(=O)c2ccc(Cl)cc2Cl)CC1	-0.6	-4.7	-8.6	3.0	-11.4	-6.8
c1ccc2c(c1)CCc1ccccc1C2=C1CCNCC1	100.2*	-32.3	-19.4	98.7*	-7.2	-25.4
COc1cc(OC)c(NC(=O)c2c(-c3ccccc3)noc2C)cc1Cl	2.1	18.4*	1.9	-12.3	-4.0	-0.2
O=C(CN1CCN(C(c2ccccc2)c2ccccc2)CC1)NC(=O)NCc1ccco1	30.1*	-3.6	-12.7	-0.9	-4.5	-10.9
Cc1cc(/C=C2\C(=N)N3C(SCc4ccccc4)=NSC3=NC2=O)c(C)n1Cc1ccccc1	-5.0	-5.8	-0.2	12.4	-4.3	5.1
O=CN1Cc2[nH]c3ccccc3c2N(c2ccc(Cl)cc2)C1=O	10.8	0.6	2.0	3.8	-2.5	2.0
C#Cc1cccc(NC(=O)c2ccc3c(c2)C(=O)N(Cc2cccnc2)C3=O)c1	34.2*	-13.7	4.3	17.9	2.3	-11.4
CN(C)c1ccc(/C=C(/C#N)C(=O)NCc2ccccc2)o1	15.4	-15.6	25.1*	14.7	8.0	-14.3
Cc1ccc(NS(=O)(=O)c2ccc(C(=O)NCc3ccccn3)cc2)cc1	8.4	-6.3	21.9	8.8	28.2*	-1.6
O=C(CNC(=O)c1ccccc1)OC1CCCCC1	-11.2	4.9	2.0	-6.7	-4.8	11.4
CCN=C1SC(C(=O)Nc2cccc(C)c2)CC(=O)N1CC (configuration not stated)	32.9*	-40.8	-2.1	16.4	3.1	-10.5
Cc1ccc(-c2ccc(=O)n(CC(=O)NCCN(CC(C)C)CC(C)C)n2)cc1	-16.2	24.5*	3.8	12.9	-0.7	14.3
SMILES	M1 antag	M5 PAM	M5 ag	M5 antag	M1 ag	CHRM1 PAM
Cc1cccc(NC(=O)C(C)N2C(=O)c3ccccc3S2(=O)=O)n1 (configuration not stated)	28.2*	-6.1	2.1	10.2	-1.1	-12.3
O=c1c2ccccc2n(CC(O)CN2CCCCC2)c2ccccc12 (configuration not stated)	6.0	-7.6	-4.0	6.2	-9.7	-7.7
CCOC(=O)C1CCCN(C(=S)Nc2cccc(Cl)c2C)C1 (configuration not stated)	56.9*	-17.1	27.9*	11.1	68.2*	-13.3
CCc1ccccc1NC(=O)COc1ccc2c(c1)OCO2	3.0	5.3	-1.1	3.6	-3.7	4.1
COc1ccccc1CNC(=O)C1CCC(CNC(=O)[C@@H]2Cc3ccccc3CN2)CC1 (some centres not stated)	0.2	-6.2	-10.5	13.2	-5.8	7.7
Cc1ccccc1OCC(=O)Nc1ccc(S(=O)(=O)Nc2onc(C)c2C)cc1	-10.0	22.0*	1.8	-13.8	3.1	21.2
CN(C)c1ccc(/C=C/c2cccc[n+]2[O-])cc1	-8.0	0.5	6.3	6.5	-2.6	4.5
O=C1N[C@@H](c2ccccc2)COC(=O)[C@@H](Cc2ccc(F)cc2)CC/C=C/C[C@@H]1CC(=O)N(CCO)Cc1ccccc1	5.7	-7.3	2.6	-9.6	4.1	-3.6
CS(=O)(=O)c1ccc(C(=O)Nc2ccc(N3CCCC3)cc2)c(Cl)c1	0.3	6.7	0.1	1.8	-11.9	7.9
Cc1ccccc1OCC1Cn2c(nc3c2c(=O)n(C)c(=O)n3C)O1 (configuration not stated)	5.7	-2.3	4.0	14.1	1.1	-4.5
NC(=O)CCN1CCN(CCOC2Cc3cc(Cl)ccc3Sc3ccccc32)CC1 (configuration not stated)	-2.3	-14.9	-4.9	28.2*	-10.6	-7.9
Cc1c(CCOC(=O)c2ccc(Cl)cc2Cl)sc[n+]1CC(=O)c1ccccc1	95.3*	-45.6	-6.9	44.6*	-3.3	-29.0
CCc1nn2cc(C(=O)c3cc(Cl)ccc3O)cnc2c1-c1ccc(F)cc1	43.0*	10.4	0.3	2.2	-5.8	-7.3
COC(=O)CCC(NS(=O)(=O)OCC(Cl)(Cl)Cl)c1ccccc1 (configuration not stated)	1.6	4.7	-1.6	-1.4	-4.6	-1.9
CN(C)c1ccc(C=c2c3cc(O)ccc3n3c2cc(-c2ccccc2)[n+]3C)cc1	0.1	6.8	-4.5	9.9	-8.8	-8.0
O=C1CSC(c2ccc([N+](=O)[O-])cc2)N1CCN1CCCCC1 (configuration not stated)	-7.7	3.7	-6.7	-6.9	18.7*	2.8
COc1cc(N=C2C(=O)N3c4c(cccc42)C(C)=CC3(C)C)cc(OC)c1	-7.1	4.3	26.8*	-10.7	1.8	6.2
CCOC(=O)NN1C(=O)c2ccccc2NC1c1ccccc1 (configuration not stated)	9.9	-4.2	-1.1	4.0	-4.7	-3.0
C[C@H](CO)N1C[C@H](C)[C@H](CN(C)Cc2ccncc2)Oc2ncc(C#CC3CC3)cc2C1=O	-4.4	8.2	0.1	-4.2	-10.9	1.1
C=CC(=O)Nc1ccc(N(C)c2ccnc(Nc3ccc(N4CCN(C)CC4)cc3)n2)cc1	55.5*	-22.2	-8.7	11.6	-10.7	-31.6
CNS(=O)(=O)c1cccc(C(=O)OCC(=O)Nc2ccccc2OC(F)F)c1	-3.7	-17.6	-2.4	-3.0	-0.3	1.4
